Series [1] in a line: Brain concentration in male mouse after 30 min intravenous administration. Type of series: ADME. In short, it runs like this: (§1)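 Male CD-1 mice dosed intravenously at 1 mg/kg in 10% propylene glycol/normal saline (0.16 mg/mL). Brain and plasma concentrations measured at set post-injection times, and brain-to-plasma ratio calculated.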
The nature of series [2]: Ratio between concentration in brain to that of plasma was determined n male mouse after 30 min intravenous administration. It is filed as ADME. In short, it runs like this:
as §1

For a further series, the system named is Jurkat. Put plainly: Effective concentration required for inhibition of necroptosis in FADD deficient Jurkat T cells treated with TNF-alpha. It is filed as functional, cell-based. Particulars: Homo sapiens. In short, it runs like this:
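FADD-deficient human Jurkat T cells given human TNFα 10 ng/mL plus rising concentrations of inhibitor for 24 h. Viability read by luminescent ATP-based assay and corrected for nonspecific toxicity. EC50 from nonlinear regression of sigmoid variable-slope dose–response curves, log inhibitor concentration versus viability.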

A short description of series [3]: Volume of distribution at steady state was determined in male mouse upon intravenous administration. Type of series: ADME, organism-based. The conditions noted are these: in vivo. Put shortly:
(§2)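 CD-1 mice of each sex given a single intravenous dose of 1 mg/kg. Vehicle was 10% propylene glycol in normal saline, dosing solution 0.16 mg/mL. Plasma pharmacokinetics followed over 8 h to give AUC, Cmax, half-life, Vss and clearance.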

Series [4] is described as follows: Plasma concentration in male mouse after 30 min intravenous administration. It is filed as ADME. Put shortly:
as §1

Series [5] can be described thus: Maximum concentration in female mouse upon intravenous administration. Set-up: route intravenous. Type of series: ADME, organism-based. The conditions noted are these: in vivo. In short, it runs like this:
as §2

A short description of series [6]: Clearance value in female mouse upon intravenous administration. Particulars: in vivo, read-out: CLs. Type of series: ADME, organism-based. Put shortly:
as §2

Series [7] in a line: Area under curve concentration in male mouse after 8 hours of intravenous administration. Also noted: time < 8 hr, route intravenous. Type of series: ADME. Particulars: in vivo. In short, it runs like this: as §2
Series [8] is described as follows: Area under curve concentration in female mouse after 8 hours of intravenous administration. It is filed as ADME. Set-up: time < 8 hr, route intravenous. The conditions noted are these: in vivo. Put shortly:
as §2

A short description of series [9]: Maximum concentration in male mouse upon intravenous administration. Set-up: route intravenous. Type of series: ADME, organism-based. The conditions noted are these: in vivo. Put shortly:
as §2

Series [10] can be described thus: Plasma concentration in male mouse after 180 min intravenous administration. It is filed as ADME. In short, it runs like this: as §1
Series [11] can be described thus: Clearance value in male mouse upon intravenous administration. Particulars: in vivo, read-out: CLs. Type of series: ADME, organism-based. Put shortly:
as §2

Where only a bound is given, the exact number is not on record here.

On to `CN1C(=O)NC(Cc2c[nH]c3c(Cl)cccc23)C1=O` (stereo unspecified), for which the figures for the concentration at 0.5 h in series [1] and in series [4] were 740 nM and 310 nM, respectively. Moreover, the Kp (in general, tissue or fluid exposure divided by exposure in the circulation) at 0.5 h in series [2] was 2.4. Further, in the series on Jurkat, the EC50 (in general, the concentration at which the effect is half-maximal) came to 210 nM. For the same compound, the distribution volume (Vss) (in general, the apparent volume that relates the amount in the body to the concentration in plasma or blood) in series [3] worked out at 2.5 L/kg. In addition, the Vd in series [3] (male, read-out: Vss) is 2.5 L/kg. The Cmax – broadly, the highest concentration seen after dosing – in [5] came to 573 ng/mL; in series [9], 873 ng/mL. Besides, the clearance worked out at 100 mL/min/kg in series [6] and 61 mL/min/kg in series [11]. In addition, the AUC (commonly the area under the concentration-time curve, a measure of exposure) at 8 h in series [7] is 274 ng·h/mL; in series [8] it was 165 ng·h/mL. Also, in series [10], the concentration at 3 h is 3 nM.
As for `CN1C(=O)N[C@@H](Cc2c[nH]c3c(Cl)cccc23)C1=O`, a half-maximal effect in the series with Jurkat (EC50) was put at 230 nM.
`CN1C(=O)NC(Cc2c[nH]c3c(F)cccc23)C1=O` (stereo unspecified): the midpoint of the response with Jurkat, the EC50, lay at 590 nM.
Same read-out and setting: the same measure for `CCCCOc1cccc2c(CC3NC(=O)N(C)C3=O)c[nH]c12` (stereo unspecified): 270 nM; for `CN1C(=O)NC(Cc2c[nH]c3cccc(Cl)c23)C1=O` (stereo unspecified): 9200 nM; for `CN1C(=O)C(Cc2c[nH]c3c(Cl)cccc23)NC1=S` (stereo unspecified): 180 nM.
On the same count and under the same terms, with `CN1C(=O)C(Cc2csc3ccccc23)NC1=S` (stereo unspecified) the figure was 4800 nM.
The same measure, in the same setting: the same measure for `CN1C(=O)NC(Cc2csc3ccccc23)C1=O` (stereo unspecified): 5600 nM.
In the series on Jurkat, `CN1C(=O)NC(Cc2c[nH]c3c(OCc4ccccc4)cccc23)C1=O` (stereo unspecified) had an EC50 of more than 10000 nM.
Compound `CCCCN1C(=O)NC(Cc2c[nH]c3c(Cl)cccc23)C1=O` (stereo unspecified) yielded an EC50 in the series with Jurkat of 850 nM.
Still for that read-out and setting: with `CN1CC(Cc2c[nH]c3c(Cl)cccc23)NC1=O` (stereo unspecified) the figure was more than 10000 nM.
`CN1C(=O)NC(Cc2c[nH]c3ccccc23)C1=O` (stereo unspecified) registered an EC50 in the series with Jurkat of 1300 nM.
The same measure, in the same setting: with `COc1cccc2c(CC3NC(=S)N(C)C3=O)c[nH]c12` (stereo unspecified) the figure was 630 nM.
The same measure, in the same setting: with `CN1C(=O)C(Cc2c[nH]c3c(F)cccc23)NC1=S` (stereo unspecified) the figure was 260 nM; with `CN1C(=O)OC(Cc2c[nH]c3c(Cl)cccc23)C1=O` (stereo unspecified), 380 nM.
Still for that read-out and setting: with `Cc1cccc2c(CC3NC(=O)N(C)C3=O)c[nH]c12` (stereo unspecified) the figure was 330 nM; with `CN1C(=O)N[C@H](Cc2c[nH]c3c(Cl)cccc23)C1=O`, 50 nM; with `CN1C(=O)NC(Cc2cn(C)c3c(Cl)cccc23)C1=O` (stereo unspecified), 3800 nM.
`CN1C(=O)C(Cc2c[nH]c3ccccc23)NC1=S` (stereo unspecified) [NECROSTATIN] had an EC50 with Jurkat of 490 nM.
`CN1C(=O)C(Cc2c[nH]c3c(Br)cccc23)NC1=S` (stereo unspecified) came in with a 50% effective concentration (EC50) in the series with Jurkat of 160 nM. Against the preceding compound, the EC50 is about 3.1-fold lower.
Same read-out and setting: with `O=C1NC(=S)NC1Cc1c[nH]c2ccccc12` (stereo unspecified) the figure was more than 10000 nM; with `CN1C(=O)C(Cc2c[nH]c3c(Cl)cccc23)N(C)C1=O` (stereo unspecified), more than 10000 nM; with `Cc1[nH]c2ccccc2c1CC1NC(=O)N(C)C1=O` (stereo unspecified), more than 10000 nM.
Still for that read-out and setting: the same measure for `O=C1NC(Cc2c[nH]c3c(Cl)cccc23)CO1` (stereo unspecified): more than 10000 nM.
Consider `CN1C(=O)C(Cc2cn(C)c3ccccc23)NC1=S` (stereo unspecified), for which, in the series with Jurkat, the EC50 is more than 10000 nM.
`CC(C)N1C(=O)NC(Cc2c[nH]c3c(Cl)cccc23)C1=O` (stereo unspecified) had an EC50 in the series with Jurkat of more than 10000 nM.
The same measure, in the same setting: with `CN1C(=O)NC(Cc2c[nH]c3c(Cl)cc(Cl)cc23)C1=O` (stereo unspecified) the figure was more than 10000 nM.
The same measure, in the same setting: with `COc1ccc2[nH]cc(CC3NC(=O)N(C)C3=O)c2c1` (stereo unspecified) the figure was more than 10000 nM; with `CN1C(=O)C(Cc2cn(C)c3c(Cl)cccc23)NC1=S` (stereo unspecified), more than 10000 nM.
In the series with Jurkat, `O=C1NC(=O)C(Cc2c[nH]c3ccccc23)N1` (stereo unspecified) gave an EC50 of more than 10000 nM.
In turn, `CN1C(=O)NC(Cc2c[nH]c3cc(Cl)ccc23)C1=O` (stereo unspecified) returned an EC50 with Jurkat of 5700 nM.
Still for that read-out and setting: with `CCN1C(=O)N[C@@H](Cc2c[nH]c3c(Cl)cccc23)C1=O` the figure was 180 nM; with `CN1C(=O)C(Cc2c[nH]c3cc(Cl)ccc23)NC1=S` (stereo unspecified), more than 10000 nM.
The compound `COc1cccc2c(CC3NC(=O)N(C)C3=O)c[nH]c12` (stereo unspecified) yielded a half-maximal effective concentration (EC50) in the series on Jurkat of 710 nM.

The values are drawn from ChEMBL document CHEMBL1143645, “Structure-activity relationship study of novel necroptosis inhibitors” (Bioorg Med Chem Lett, 2005).
